According to paper PMC5613298 (Biochemistry and Biophysics Reports, 2016):
Where two headings read alike, the source gives them in different places. Starred links: 1 amine or outer side, 2 acyl side, 3 side chain; linkers in the order of their positions; H or OH if unused. Non-standard residues stand in square brackets, D forms with d. Residues, ends and D or L forms follow the SMILES beside them. Trp(7-aza) = N[C@@H](Cc1c[nH]c2ncccc12)C(=O)O; X1 = O=C([C@H](Cc1n[nH]c2ncccc12)N[*:1])[*:2]

Columns and labels:
[1] = time-resolved fluorescence; format: physicochemical
Summary of the method: (§1)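 Lifetimes measured by time-correlated single-photon counting, with two sources. One used hydrogen-lamp excitation (about 300 ps resolution). The other used 310 nm third-harmonic excitation from 930 nm femtosecond pulses (82 MHz) with a microchannel-plate detector (about 15 ps resolution). Emission was collected at right angles through a 54.7° polarizer. Decays were fitted to sums of exponentials with the instrument response deconvolved.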

[2] = cited from earlier work
[3] = steady-state absorption and emission spectroscopy, free in solution; format: physicochemical; details: for λabs: neutral water; for λem, normal / N(1)-H emission: neutral water (peptides: neutral Tris buffer); for λem, second band (N(2)-H emission) / λem, third band (N(7)-H tautomer emission): neutral water / neutral Tris buffer
Summary of the method: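 Absorption recorded on a UV-vis spectrophotometer. Emission recorded on a fluorimeter with wavelength-calibrated excitation and emission response. Peptide concentration was set spectrophotometrically from the extinction coefficient of its single Trp or Trp-analogue residue.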

[4] = target: T1, bovine brain calmodulin (CaM) (Bos taurus, UniProt P62157); test: CaM binding by fluorescence titration; details: for increase in CaM binding affinity on replacing Trp: relative to Baa (210±10 pM)
[5] = cited from earlier work; remark: listed apart in the source
[6] = CD spectrum; format: physicochemical; details: Fig. S2
[7] = target: T1, bovine brain calmodulin (CaM); test: steady-state emission spectra upon titration with CaM; format: binding; details: for λem, N(1)-H emission: bound to CaM, pH 7.5 Tris buffer; for environment around Trp analogue upon binding CaM: deduced from steady-state emission; for λabs: in presence of CaM
Summary of the method: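 Peptide at 1 µM in 5 mM Tris-HCl, pH 7.5, 1.0 mM CaCl₂, 25 °C. CaM added stepwise to 6 µM final, with 1 min stirring and 10 min equilibration per step. Full emission spectra recorded on a calibrated fluorimeter, corrected for dilution, each an average of three replicates. Peptide and CaM concentrations were set from Trp and Tyr absorption extinction coefficients.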

[8] = target: T1, bovine brain calmodulin (CaM); test: time-resolved fluorescence; format: binding; details: peptide-CaM complex, ±0.03 ns uncertainty
Summary of the method: as §1

[9] = free, neutral water, λmon not given, ±0.03 ns uncertainty
[10] = free, neutral water, λmon 320 nm, ±0.03 ns uncertainty
[11] = free, neutral water, λmon 550 nm, ±0.03 ns uncertainty
[12] = free, neutral water, λmon 380 nm
[13] = free, neutral water, λmon 380 nm, ±0.03 ns uncertainty
[14] = free, neutral water, λmon 540 nm, ±0.03 ns uncertainty

## c1cnc2[nH]ccc2c1 [7-azaindole]
[1]; [9]
  τ: 0.91 ns
[2]; in DMSO
  lifetime: 9.3 ns
[2]; in acetonitrile
  lifetime: 5.7 ns
[3]
  λabs: 288 nm
  λem, normal / N(1)-H emission: 386 nm

## N[C@@H](Cc1c[nH]c2ncccc12)C(=O)O [(7-aza)Trp, 7-azatryptophan]
[4]
  increase in CaM binding affinity on replacing Trp: 1.9 times
[1]; [9]
  τ: 0.65 ns
[5]; in tetrahydrofuran
  emission maximum: 350 nm
[3]
  λabs: 289 nm
  λem, normal / N(1)-H emission: 400 nm

## Ac-LKWKKLLKLLKKLLKLG-NH2 [Baa]
[6]
  secondary structure by CD: α-helix structure

## CC(=O)N[C@@H](CC(C)C)C(=O)N[C@@H](CCCCN)C(=O)N[C@@H](Cc1n[nH]c2ncccc12)C(=O)N[C@@H](CCCCN)C(=O)N[C@@H](CCCCN)C(=O)N[C@@H](CC(C)C)C(=O)N[C@@H](CC(C)C)C(=O)N[C@@H](CCCCN)C(=O)N[C@@H](CC(C)C)C(=O)N[C@@H](CC(C)C)C(=O)N[C@@H](CCCCN)C(=O)N[C@@H](CCCCN)C(=O)N[C@@H](CC(C)C)C(=O)N[C@@H](CC(C)C)C(=O)N[C@@H](CCCCN)C(=O)N[C@@H](CC(C)C)C(=O)NCC(N)=O [(2,7-aza)Trp-Baa] (Ac-LK[X1]KKLLKLLKKLLKLG-NH2)
[6]
  secondary structure by CD: α-helix structure
[4]
  Kd: 45 ± 2 pM
[7]; 1.0 mM CaCl2
  λem, N(1)-H emission: 340 nm
[7]
  environment around Trp analogue upon binding CaM: water scant environment
  λabs: 300 nm
[7]; pH 7.5 Tris, 1.0 mM CaCl2
  change of N(1)-H emission at 340 nm upon titration with CaM: increase of the N(1)-H emission
[1]; free peptide in water, λmon 330 nm, ±0.03 ns uncertainty
  τ, N(1)-H emission lifetime: 0.21 ns
[8]; λmon 330 nm
  τ, N(1)-H emission lifetime: 1.10 ns
[3]
  λabs: 300 nm
  λem, normal / N(1)-H emission: 340 nm
  λem, second band (N(2)-H emission): 380 nm
  λem, third band (N(7)-H tautomer emission): 500 nm

## c1cnc2[nH]ncc2c1 [2,7-diazaindole]
[1]; [10]
  τ: 0.22 ns
[1]; free, neutral water, λmon 400 nm, ±0.03 ns uncertainty
  τ: 10.10 ns
[1]; [11]
  τ, decay component: 1.30 ns
  τ, rise component: 0.21 ns
[3]
  λabs: 295 nm
  λem, normal / N(1)-H emission: 335 nm
  λem, second band (N(2)-H emission): 370 nm
  λem, third band (N(7)-H tautomer emission): 495 nm

## CC(=O)N[C@@H](CC(C)C)C(=O)N[C@@H](CCCCN)C(=O)N[C@@H](Cc1c[nH]c2ncccc12)C(=O)N[C@@H](CCCCN)C(=O)N[C@@H](CCCCN)C(=O)N[C@@H](CC(C)C)C(=O)N[C@@H](CC(C)C)C(=O)N[C@@H](CCCCN)C(=O)N[C@@H](CC(C)C)C(=O)N[C@@H](CC(C)C)C(=O)N[C@@H](CCCCN)C(=O)N[C@@H](CCCCN)C(=O)N[C@@H](CC(C)C)C(=O)N[C@@H](CC(C)C)C(=O)N[C@@H](CCCCN)C(=O)N[C@@H](CC(C)C)C(=O)NCC(N)=O [(7-aza)Trp-Baa] (Ac-LK[Trp(7-aza)]KKLLKLLKKLLKLG-NH2)
[6]
  secondary structure by CD: α-helix structure
[4]
  Kd: 109 ± 5 pM
[7]; 1.0 mM CaCl2
  λem, N(1)-H emission: 358 nm
[7]
  environment around Trp analogue upon binding CaM: less polar environment
  λabs: 300 nm
[1]; free peptide, neutral Tris buffer, λmon 400 nm, ±0.03 ns uncertainty
  τ, normal (N(1)-H) emission lifetime: 0.65 ns
[8]; λmon 360 nm (text: 358 nm emission)
  τ, normal (N(1)-H) emission lifetime: 7.35 ns
[3]
  λabs: 300 nm
  λem, normal / N(1)-H emission: 400 nm

## N[C@@H](Cc1n[nH]c2ncccc12)C(=O)O [(2,7-aza)Trp, 2,7-diazatryptophan]
[4]
  increase in CaM binding affinity on replacing Trp: 4.7 times
[1]; [10]
  τ: 0.26 ns
[1]; [12]
  percentage of τ component 1: 12%
  percentage of τ component 2: 88%
[1]; [13]
  τ, component 1: 0.27 ns
  τ, component 2: 10.07 ns
[1]; [14]
  τ, decay component: 0.58 ns
  τ, rise component: 0.26 ns
[5]; water rich environments
  N(7)-H tautomer emission: 500 nm
[3]
  λabs: 300 nm
  λem, normal / N(1)-H emission: 340 nm
  λem, second band (N(2)-H emission): 380 nm
  λem, third band (N(7)-H tautomer emission): 500 nm
